Assay results published in ChEMBL document CHEMBL1126905, “Inhibitors of cholesterol biosynthesis. 2. 3,5-Dihydroxy-7-(N-pyrrolyl)-6-heptenoates, a novel series of HMG-CoA reductase inhibitors” (J Med Chem, 1993).

Columns and labels:
[1] = target: T1, 3-hydroxy-3-methylglutaryl-coenzyme A reductase (Rattus norvegicus, UniProt P51639); assay: Inhibition of rat liver microsomal HMG-CoA reductase
T1 sequence (P51639 whole entry): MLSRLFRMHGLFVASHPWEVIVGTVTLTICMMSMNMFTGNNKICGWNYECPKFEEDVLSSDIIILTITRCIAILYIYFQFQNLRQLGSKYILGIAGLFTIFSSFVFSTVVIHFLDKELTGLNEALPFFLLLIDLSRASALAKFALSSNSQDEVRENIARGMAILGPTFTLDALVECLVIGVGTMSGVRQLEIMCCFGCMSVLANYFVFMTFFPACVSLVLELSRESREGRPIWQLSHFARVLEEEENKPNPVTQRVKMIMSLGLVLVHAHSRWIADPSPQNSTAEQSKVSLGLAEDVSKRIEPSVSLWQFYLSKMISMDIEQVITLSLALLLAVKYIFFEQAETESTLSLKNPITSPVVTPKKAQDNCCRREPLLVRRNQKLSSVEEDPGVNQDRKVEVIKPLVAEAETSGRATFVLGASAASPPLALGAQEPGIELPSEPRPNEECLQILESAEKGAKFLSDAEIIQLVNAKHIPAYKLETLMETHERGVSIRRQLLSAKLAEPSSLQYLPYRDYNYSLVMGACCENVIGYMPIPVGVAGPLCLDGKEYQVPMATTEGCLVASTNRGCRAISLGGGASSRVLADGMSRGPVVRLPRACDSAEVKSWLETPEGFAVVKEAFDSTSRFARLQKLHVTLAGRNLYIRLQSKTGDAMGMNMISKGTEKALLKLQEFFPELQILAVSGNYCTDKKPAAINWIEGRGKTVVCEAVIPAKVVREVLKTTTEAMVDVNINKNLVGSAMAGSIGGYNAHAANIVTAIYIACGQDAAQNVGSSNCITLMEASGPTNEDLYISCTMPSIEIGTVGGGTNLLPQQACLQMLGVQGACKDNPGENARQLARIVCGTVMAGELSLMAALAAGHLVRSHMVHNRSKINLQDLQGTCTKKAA
Summary of the method: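 Test agents run as sodium salts of the dihydroxy carboxylic acids, against rat liver microsomal enzyme. Five dose levels per inhibitor, at least in duplicate, on at least two separate occasions. IC50 given as the mean, with pravastatin sodium salt as reference.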

[2] = Lipophilicity was determined; type: physicochemical; details: octanol/water

Compound: CC[C@H](C)C(=O)O[C@H]1C[C@H](O)C=C2C=C[C@H](C)[C@H](CC[C@@H](O)C[C@@H](O)CC(=O)O)[C@H]21 [PRAVASTATIN SODIUM]
- IC50 [1]: 5 nM

Compound: COC(=O)C[C@H](O)C[C@H](O)/C=C/n1c(C(C)C)cc(-c2ccc(F)cc2)c1-c1cccc(Br)c1
- IC50 [1]: 69 nM

Compound: COC(=O)C[C@H](O)C[C@H](O)/C=C/n1c(C(C)C)cc(-c2ccc(F)cc2)c1-c1cccc(Cl)c1
- IC50 [1]: 71 nM

Compound: COC(=O)C[C@H](O)C[C@H](O)/C=C/n1c(C(C)C)cc(-c2ccncc2)c1-c1ccc(F)cc1
- logD [2]: 0.9
- IC50 [1]: 5 nM

Compound: COC(=O)C[C@H](O)C[C@H](O)/C=C/n1c(C(C)C)cc(-c2ccccn2)c1-c1ccc(F)cc1
- IC50 [1]: 2 nM

Compound: CC[C@H](C)C(=O)O[C@H]1C[C@@H](C)C=C2C=C[C@H](C)[C@H](CC[C@@H]3C[C@@H](O)CC(=O)O3)[C@H]21 [LOVASTATIN]
- IC50 [1]: 3 nM

Compound: COC(=O)C[C@H](O)C[C@H](O)CCn1c(C(C)C)cc(-c2ccc(F)cc2)c1-c1ccc(F)cc1
- IC50 [1]: 105 nM

Compound: COC(=O)C[C@H](O)C[C@H](O)/C=C/n1c(C(C)C)cc(-c2ccc(F)cc2)c1-c1ccc(F)cc1
- logD [2]: 2.1
- IC50 [1]: 2 nM

Compound: COC(=O)C[C@H](O)C[C@H](O)/C=C/n1c(C(C)C)cc(-c2cccc(Br)c2)c1-c1ccc(F)cc1
- logD [2]: 2.8
- IC50 [1]: 0.5 nM

Compound: COC(=O)C[C@H](O)C[C@H](O)/C=C/n1c(C(C)C)cc(-c2ccc(F)cc2)c1-c1ccccc1
- IC50 [1]: 25 nM

Compound: COC(=O)C[C@H](O)C[C@H](O)/C=C/n1c(C(C)C)cc(-c2ccccc2)c1-c1ccc(F)cc1
- IC50 [1]: 2 nM

Compound: COC(=O)C[C@H](O)C[C@H](O)/C=C/n1c(C(C)C)cc(-c2cccc(Cl)c2)c1-c1ccc(F)cc1
- logD [2]: 2.57
- IC50 [1]: 2 nM

Compound: COC(=O)C[C@H](O)C[C@H](O)/C=C/n1c(-c2ccc(F)cc2)c(-c2ccc(F)cc2)c(Br)c1C(C)C
- IC50 [1]: 0.3 nM
